According to ChEMBL document CHEMBL1125423, “Potent and systemically active aminopeptidase N inhibitors designed from active-site investigation” (J Med Chem, 1992):

Key:
Aminopeptidase N [1] = molecular target: T1, Aminopeptidase N (Sus scrofa, UniProt P15145); assay: Inhibition of [3H]Leu-enkephalin binding to Aminopeptidase N from hog kidney
T1 sequence (P15145 whole entry): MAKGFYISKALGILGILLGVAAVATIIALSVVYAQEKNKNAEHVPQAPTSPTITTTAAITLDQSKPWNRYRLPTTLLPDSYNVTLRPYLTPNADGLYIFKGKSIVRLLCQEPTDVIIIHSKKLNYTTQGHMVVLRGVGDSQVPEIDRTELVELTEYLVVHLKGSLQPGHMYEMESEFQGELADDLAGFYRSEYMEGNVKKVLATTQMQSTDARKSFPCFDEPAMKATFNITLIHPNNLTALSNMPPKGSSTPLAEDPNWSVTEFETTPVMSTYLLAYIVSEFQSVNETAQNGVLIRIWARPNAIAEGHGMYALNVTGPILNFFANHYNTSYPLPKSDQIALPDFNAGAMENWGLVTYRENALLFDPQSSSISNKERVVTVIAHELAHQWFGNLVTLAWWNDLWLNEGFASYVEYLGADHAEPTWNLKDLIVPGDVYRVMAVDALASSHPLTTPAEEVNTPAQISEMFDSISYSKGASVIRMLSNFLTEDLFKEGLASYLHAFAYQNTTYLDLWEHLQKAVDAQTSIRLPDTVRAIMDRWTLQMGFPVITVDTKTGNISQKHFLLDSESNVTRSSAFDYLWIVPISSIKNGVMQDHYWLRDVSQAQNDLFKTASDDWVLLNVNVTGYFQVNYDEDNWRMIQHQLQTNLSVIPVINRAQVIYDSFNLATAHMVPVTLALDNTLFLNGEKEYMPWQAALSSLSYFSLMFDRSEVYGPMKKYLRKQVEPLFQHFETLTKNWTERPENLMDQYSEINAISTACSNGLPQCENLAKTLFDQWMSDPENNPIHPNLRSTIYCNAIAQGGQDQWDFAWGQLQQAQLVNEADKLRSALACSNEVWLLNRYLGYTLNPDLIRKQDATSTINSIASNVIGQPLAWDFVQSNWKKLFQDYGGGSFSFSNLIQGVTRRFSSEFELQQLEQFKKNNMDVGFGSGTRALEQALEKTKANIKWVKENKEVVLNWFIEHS
Summary of the method: (§1)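 Hog kidney APN preincubated 15 min at 25 °C with rising inhibitor concentrations in 50 mM Tris-HCl pH 7.4; thiols supplied as disulfides reduced in situ with 100 equiv DTT. [3H]Tyr1-Leu5-enkephalin added at 10 nM final (Km 50 μM); reaction stopped after 15 min with HCl. Released [3H]Tyr separated on polystyrene beads; IC50 determined.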

Aminopeptidase N [2] = molecular target: T1, Aminopeptidase N; assay: Compound was tested for inhibitory potency against aminopeptidase N from hog kidney, using [3H]Leu-enkephalin as substrate; summary of the method: as §1
Mus musculus [3] = assay: Compound( 5 mg/kg) was tested for antinociceptive responses induced in hot plate test in mice after an iv dose of acetorphan 10 mg/kg.; assay type: functional
Summary of the method: (§2)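 Male Swiss mice (20–22 g); agents given iv under disulfide form together with acetorphan 10 mg/kg, in ethanol 10%/cremophor EL 10%/water 80% at 0.1 mL per 10 g; vehicle-injected controls. Jump latency read on hot plate at 55 ± 0.5 °C 15 min after injection, cut-off 240 s. % analgesia = (test − control latency)/(cut-off − control latency) × 100; ANOVA then Dunnett's t test.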

Mus musculus [4] = assay: Compound (10 mg/kg) was tested for antinociceptive responses induced in hot plate test in mice after an iv dose of acetorphan 10 mg/kg.; assay type: functional; summary of the method: as §2
Mus musculus [5] = assay: Compound (20 mg/kg) was tested for antinociceptive responses induced in hot plate test in mice after an iv dose of acetorphan 10 mg/kg.; assay type: functional; summary of the method: as §2
Mus musculus [6] = assay: Compound (40 mg/kg) was tested for antinociceptive responses induced in hot plate test in mice after an iv dose of acetorphan 10 mg/kg.; assay type: functional; summary of the method: as §2
Mus musculus [7] = assay: Compound( 10 mg/kg) was tested for antinociceptive responses induced in hot plate test in mice after an iv dose of acetorphan 10 mg/kg.; assay type: functional
Summary of the method: (§3)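 Male Swiss mice (20–22 g) given compound as disulfide form iv, coadministered with acetorphan 10 mg/kg, in ethanol (10%)/cremophor EL (10%)/water (80%) vehicle, 0.1 mL per 10 g; controls got vehicle. Hot plate at 55 ± 0.5 °C 15 min later; jump latency recorded, cut-off 240 s. % analgesia = (test − control latency)/(cut-off − control latency) × 100; ANOVA then Dunnett's t test.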

Mus musculus [8] = assay: Compound( 20 mg/kg) was tested for antinociceptive responses induced in hot plate test in mice after an iv dose of acetorphan 10 mg/kg.; assay type: functional; summary of the method: as §3
Mus musculus [9] = assay: Compound( 5 mg/kg) was tested for antinociceptive responses induced in hot plate test in mice(% analgesia) after an iv dose of acetorphan 10 mg/kg.; assay type: functional; summary of the method: as §3

Compound | IC50 (Aminopeptidase N [1]) [nM] | Jump latency time (Mus musculus [5]) [s] | Jump latency time (Mus musculus [6]) [s] | further results
CC(C)(C)SCC(N)CS (centres undefined) | 40 |  |  | 
NC(CC(=O)O)Cc1ccccc1 (centres undefined) |  |  |  | IC50 (Aminopeptidase N [2]): 800000 nM
CSCCC(N)CS (centres undefined) |  | 240 |  | Jump latency time (Mus musculus [3]): 200.8 s; Jump latency time (Mus musculus [4]): 225.4 s
NC(Cc1ccccc1)CP(=O)(O)O (centres undefined) | 500000 |  |  | 
NC(CS)CC1CCCCC1 (centres undefined) |  |  |  | IC50 (Aminopeptidase N [2]): 45 nM
C[S+]([O-])CCC(N)CS (centres undefined) |  | 240 |  | Jump latency time (Mus musculus [3]): 216.9 s; Jump latency time (Mus musculus [4]): 236 s
NC(CS)Cc1ccccc1 (centres undefined) |  |  |  | Jump latency time (Mus musculus [7]): 147.9 s; Jump latency time (Mus musculus [3]): 90 s; Jump latency time (Mus musculus [8]): 204.2 s; ED50 (Mus musculus [9]): 12 mg/kg
NC(CS)Cc1ccc(O)cc1 (centres undefined) |  | 119 | 166.4 | Jump latency time (Mus musculus [3]): 112.9 s; IC50 (Aminopeptidase N [2]): 45 nM
NC(CS)c1ccccc1 (centres undefined) |  |  |  | IC50 (Aminopeptidase N [2]): 25 nM
CNC(CS)CC(C)C (centres undefined) | 4000 |  |  | 

Now from value to compound, other results behind:

IC50 (Aminopeptidase N [1]) [nM] | Compound | Jump latency time (Mus musculus [5]) [s] | Jump latency time (Mus musculus [6]) [s] | further results
160000 | SCC(Cc1ccccc1)NCc1ccccc1 (centres undefined) |  |  | 
22 | CC(C)CC(N)CS (centres undefined) | 225.6 | 240 | 
56 | NC(CS)COCc1ccccc1 (centres undefined) | 166.5 | 229.4 | 
130 | NC(CS)Cc1ccc2ccccc2c1 (centres undefined) | 106.6 | 132.8 | 
80000 | NC(CSCc1ccccc1)Cc1ccccc1 (centres undefined) |  |  | 
90 | NC(CS)CSCc1ccccc1 (centres undefined) | 232.2 | 233.6 | 
